This is an account of results in ChEMBL document CHEMBL4043300, “2 H-1,2,3-Triazole-Based Dipeptidyl Nitriles: Potent, Selective, and Trypanocidal Rhodesain Inhibitors by Structure-Based Design” (J Med Chem, 2018).

Converted amounts (≈) assume the structure as drawn.

A short description of data set [1]: Solubility of the compound at pH 6.5 by LYSA. The following applies: buffer. The class given is physicochemical. The method in brief:
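Lyophilization solubility assay at pH 6.5.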

A short description of data set [2]: Selectivity index, ratio of Ki for human CatL to Ki for Trypanosoma brucei rhodesiense rhodesain. In outline:
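Ki(hCatL)/Ki(RD). Fluorimetric assays at 25 °C: RD in 50 mM sodium acetate pH 5.5; hCatL in 50 mM Tris pH 6.5; both buffers with 5 mM EDTA, 200 mM NaCl, 0.005% Brij35. Ki derived from IC50 by Cheng-Prusoff. Each value is the mean of two measurements, each done in duplicate.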

The nature of data set [3]: Selectivity index, ratio of IC50 for rat L6 cells to IC50 for bloodstream form of Trypanosoma brucei rhodesiense STIB 900. It counts as toxicity. To be noted: read-out: Ratio IC50. In outline: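 Ratio of L-6 rat skeletal myoblast IC50 to T. b. rhodesiense STIB 900 bloodstream trypomastigote IC50, both from Alamar Blue growth-inhibition assays. Each IC50 is the mean of at least 2 measurements.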

Data set [4] has as its system Trypanosoma brucei rhodesiense. In words: Antitrypanosomal activity against bloodstream form of Trypanosoma brucei rhodesiense STIB 900 assessed as parasite growth inhibition after 72 hrs by Alamar blue assay. The class given is functional. To be noted: STIB 900, 72 h. The method in brief: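 Standard 72 h growth-inhibition assay with STIB 900 bloodstream trypomastigotes and Alamar Blue read-out. Value is the mean of at least 2 measurements.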

Data set [5] deals with Rhodesain (Trypanosoma brucei rhodesiense, UniProt Q95PM0). In words: Inhibition of Trypanosoma brucei rhodesiense rhodesain using Cbz-Phe-Arg-AMC as substrate by fluorimetric method. The method in brief: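 Fluorescence-based assay run at 25 °C in 50 mM sodium acetate pH 5.5 with 5 mM EDTA, 200 mM NaCl and 0.005% Brij35. IC50 values were converted to Ki with the Cheng-Prusoff equation. Values are the average of two measurements, each done in duplicate.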

In data set [6] the target is Procathepsin L (Homo sapiens, UniProt P07711). In words: Inhibition of human CatL using Cbz-Phe-Arg-AMC as substrate measured over 30 mins by fluorimetric method. In outline:
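Human cathepsin L in a fluorimetric assay in 50 mM Tris pH 6.5, 5 mM EDTA, 200 mM NaCl, 0.005% Brij35 at 25 °C. Ki was calculated from IC50 by Cheng-Prusoff. Value is the average of two measurements, each in duplicate.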

In data set [7] the test system is L6. Description: Cytotoxicity against rat L6 cells after 72 hrs by Alamar blue assay. The class given is cell-based. To be noted: L6, 72 h. The method in brief: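 Rat skeletal myoblast L6 cells in an Alamar Blue growth-inhibition assay. Value is the mean of at least 2 measurements.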
Data set [8] in a line: Octanol-water intrinsic distribution co-efficient, log D of the compound at 100 uM at pH 7.4 after 16 to 22 hrs by CAMDIS assay. The class given is physicochemical. The method in brief: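 Octanol/aqueous buffer (pH 7.4) intrinsic distribution coefficient measured in the CAMDIS carrier-mediated distribution system.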

Sequence of Rhodesain (Q95PM0 whole entry): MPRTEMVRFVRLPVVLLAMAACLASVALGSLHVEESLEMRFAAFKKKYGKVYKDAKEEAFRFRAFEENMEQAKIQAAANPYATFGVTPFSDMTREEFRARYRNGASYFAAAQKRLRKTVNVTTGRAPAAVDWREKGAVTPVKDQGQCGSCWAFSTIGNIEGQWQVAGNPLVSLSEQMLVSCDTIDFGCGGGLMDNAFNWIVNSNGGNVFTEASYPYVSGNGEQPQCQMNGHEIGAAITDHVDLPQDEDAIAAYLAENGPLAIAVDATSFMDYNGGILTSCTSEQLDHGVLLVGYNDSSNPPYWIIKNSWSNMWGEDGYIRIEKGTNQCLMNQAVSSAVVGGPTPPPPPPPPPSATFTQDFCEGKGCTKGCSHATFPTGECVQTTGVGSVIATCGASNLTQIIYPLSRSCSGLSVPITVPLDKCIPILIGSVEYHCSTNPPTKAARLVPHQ
Sequence of Procathepsin L (P07711 whole entry): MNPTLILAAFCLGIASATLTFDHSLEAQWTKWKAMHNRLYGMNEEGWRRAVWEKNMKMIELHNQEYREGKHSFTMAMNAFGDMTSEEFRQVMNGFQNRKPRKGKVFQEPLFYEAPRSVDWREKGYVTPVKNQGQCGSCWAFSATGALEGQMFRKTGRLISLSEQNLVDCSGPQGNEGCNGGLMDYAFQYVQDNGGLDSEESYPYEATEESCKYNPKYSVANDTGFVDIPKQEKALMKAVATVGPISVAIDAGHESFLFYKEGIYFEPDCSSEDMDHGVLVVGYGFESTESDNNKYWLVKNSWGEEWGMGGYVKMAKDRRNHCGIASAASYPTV

Consider `N#CC1(NC(=O)[C@H](Cc2ccc(OC(F)(F)F)c(Cl)c2)NC(=O)c2cnn(-c3ccc(Cl)cc3)n2)CC1`, for which the solubility in data set [1] was below 0.3 µg/mL. The Ratio Ki in data set [2] worked out at 47. The selectivity ratio in data set [3] was determined as 377. The IC50 in data set [4] was 22 nM; in data set [7], 8300 nM. The inhibitory constant (Ki) is 10 nM in data set [5] and 467 nM in data set [6].

Take `N#Cc1ccccc1C[C@H](NC(=O)c1cnn(-c2ccc(F)cc2)n1)C(=O)NC1(C#N)CC1`: the Ratio Ki in data set [2] lay within 18 to 507. The same compound displayed a Ki in data set [5] of 7.4 to 597 nM.

With `N#CC1(NC(=O)[C@H](Cc2ccc(OC(F)(F)F)c(Cl)c2)NC(=O)c2cnn(C3CCC3)n2)CC1`, the pH-dependent lipophilicity (logD) at 100 µM in data set [8] stood at 3.88. In addition, in data set [1], the concentration in solution (solubility) came to 11 µg/mL (≈ 22.1 µM). Also, in data set [2], the Ratio Ki came out at 1. In data set [3], the selectivity ratio turned out to be 48000. Moreover, the concentration for half-maximal inhibition (IC50) in data set [4] turned out to be 1 nM; in data set [7], 48000 nM. In addition, the inhibitory constant (Ki) in data set [5] and in data set [6] was 11 nM in each case.

For `N#CC1(NC(=O)[C@H](Cc2ccc(OC(F)(F)F)c(Cl)c2)NC(=O)c2cnn(C3CCCCC3)n2)CC1`, in data set [1], the solubility was determined as 0.3 µg/mL (≈ 0.572 µM). Also, in data set [2], the Ratio Ki turned out to be 6.8. Further, the selectivity ratio in data set [3] is 5170. Also, the IC50 in data set [4] is 6 nM; in data set [7] it was 31000 nM. Also, the Ki stood at 12 nM in data set [5] and 82 nM in data set [6].

Turning to `COCCOc1ccc(C[C@H](NC(=O)c2cnn(-c3ccc(F)cc3)n2)C(=O)NC2(C#N)CC2)cc1Cl`, in data set [2], the Ratio Ki lay in the range of 18 to 507. For the same compound, in data set [4], the IC50 is 27 to 190 nM. The Ki in data set [5] was in the range of 9 to 16 nM; in data set [6], 181 to 314 nM.

As for `CC(C)C[C@H](NC(=O)c1cnn(-c2ccc(F)cc2)n1)C(=O)NC1(C#N)CC1`, in data set [8], the logD at 100 µM came to 3.3. The compound further yielded a solubility in data set [1] of 42 µg/mL (≈ 109 µM). In addition, the Ratio Ki in data set [2] was in the range of 18 to 507. The IC50 in data set [4] turned out to be 2200 nM. In addition, in data set [5], the Ki was found to be 23 nM.

`N#CC1(NC(=O)[C@H](Cc2ccc(OC(F)(F)F)c(Cl)c2)NC(=O)c2cnn(C3CCOCC3)n2)CC1`: in data set [8], the log distribution coefficient (logD) at 100 µM stood at 3.33. In data set [1], this compound displayed a solubility of 90 µg/mL (≈ 171 µM). Further, the Ratio Ki in data set [2] worked out at 6.2. The 50% inhibitory concentration (IC50) in data set [4] is 13 nM; in data set [7] it was above 100000 nM. Also, the Ki in data set [5] is 18 nM; in data set [6], 112 nM.

Compound `N#CC1(NC(=O)[C@H](Cc2ccc(OCC3CCC3)c(Cl)c2)NC(=O)c2cnn(-c3ccc(F)cc3)n2)CC1` gave a solubility in data set [1] below 0.3 µg/mL. Moreover, the Ratio Ki in data set [2] is 20. Moreover, the selectivity ratio in data set [3] amounted to 281. For the same compound, the values for the 50% inhibitory concentration (IC50) in data set [4] and in data set [7] were 27 nM and 7600 nM, respectively. For the same compound, the Ki came to 16 nM in data set [5] and 314 nM in data set [6].

`N#CC1(NC(=O)[C@H](Cc2ccccc2)NC(=O)c2cnn(-c3ccc(F)cc3)n2)CC1`: the Ratio Ki in data set [2] lay in the range of 18 to 507. The Ki in data set [5] fell in the range of 7.4 to 597 nM.

Turning to `N#CC1(NC(=O)[C@H](Cc2ccc(OC(F)(F)F)c(Cl)c2)NC(=O)c2cnn(C3CC(F)(F)C3)n2)CC1`, in data set [8], the logD at 100 µM was found to be 3.89. Further, the solubility in data set [1] was 2.2 µg/mL (≈ 4.13 µM). Moreover, the Ratio Ki in data set [2] came to 1.5. The selectivity ratio in data set [3] was determined as 5560. Moreover, the IC50 in data set [4] is 9 nM; in data set [7], 50000 nM. Also, the Ki in data set [5] was determined as 41 nM; in data set [6], 76 nM.

As to `N#Cc1ccc(C[C@H](NC(=O)c2cnn(-c3ccc(F)cc3)n2)C(=O)NC2(C#N)CC2)cc1Cl`, the logD at 100 µM in data set [8] is 3.63. In data set [1], the solubility is below 0.3 µg/mL. In data set [2], the Ratio Ki turned out to be 36. The figures for the IC50 in data set [4] and in data set [7] were 6 nM and above 10000 nM, respectively. Moreover, the Ki in data set [5] amounted to 7 nM; in data set [6], 253 nM.

Regarding `N#CC1(NC(=O)[C@H](Cc2ccccc2C(F)(F)F)NC(=O)c2cnn(-c3ccc(F)cc3)n2)CC1`, the Ratio Ki in data set [2] was in the range of 18 to 507. This compound had a Ki in data set [5] of 7.4 to 597 nM.

In the case of `N#CC1(NC(=O)[C@H](Cc2ccccc2Cl)NC(=O)c2cnn(-c3ccc(F)cc3)n2)CC1`, the Ratio Ki in data set [2] fell in the range of 18 to 507. The compound also showed a Ki in data set [5] of 7.4 to 597 nM.

Consider `N#CC1(NC(=O)[C@H](Cc2ccc(Cl)c(Cl)c2)NC(=O)c2cnn(C3CCOCC3)n2)CC1`, for which the Ratio Ki in data set [2] turned out to be 23. Further, the results for the IC50 in data set [4] and in data set [7] were 23 nM and above 100000 nM, respectively. The Ki in data set [5] stood at 4 nM; in data set [6], 93 nM.

Turning to `N#CC1(NC(=O)[C@H](Cc2ccc(Cl)cc2)NC(=O)c2cnn(-c3ccc(F)cc3)n2)CC1`, the logD at 100 µM in data set [8] worked out at 3.97. Also, in data set [1], the solubility was below 0.3 µg/mL. Moreover, the Ratio Ki in data set [2] was 507. In addition, the half-maximal inhibitory concentration (IC50) in data set [4] is 6 nM; in data set [7], above 10000 nM. Further, the values for the Ki in data set [5] and in data set [6] were 3 nM and 1520 nM, respectively.

`CSc1ccc(-n2ncc(C(=O)N[C@@H](Cc3ccc(OC(F)(F)F)c(Cl)c3)C(=O)NC3(C#N)CC3)n2)cc1` displayed a solubility in data set [1] below 0.3 µg/mL. For the same compound, in data set [2], the Ratio Ki was determined as 59. Further, the concentration for half-maximal inhibition (IC50) in data set [4] is 67 nM; in data set [7] it was above 10000 nM. Also, the Ki is 19 nM in data set [5] and 1120 nM in data set [6].

As to `Cc1ccc(C(=O)Nc2ccc(S(=O)(=O)O)c3cc(S(=O)(=O)O)cc(S(=O)(=O)O)c23)cc1NC(=O)c1cccc(NC(=O)Nc2cccc(C(=O)Nc3cc(C(=O)Nc4ccc(S(=O)(=O)O)c5cc(S(=O)(=O)O)cc(S(=O)(=O)O)c45)ccc3C)c2)c1` [SURAMIN], the 50% inhibitory concentration (IC50) in data set [4] stood at 46 nM.

As for `N#CC1(NC(=O)[C@H](Cc2ccc(OC(F)(F)F)c(Cl)c2)NC(=O)c2cnn(-c3ccc(Br)cc3)n2)CC1`, the solubility in data set [1] was below 0.3 µg/mL. The Ratio Ki in data set [2] turned out to be 43. Besides, the selectivity ratio in data set [3] turned out to be 271. For the same compound, the 50% inhibitory concentration (IC50) in data set [4] is 28 nM; in data set [7], 7600 nM. Moreover, the Ki in data set [5] worked out at 25 nM; in data set [6] it was 1080 nM.

As to `N#CC1(NC(=O)[C@H](Cc2ccc(OCC3CC3)c(Cl)c2)NC(=O)c2cnn(-c3ccc(F)cc3)n2)CC1`, in data set [2], the Ratio Ki lay within 18 to 507. Moreover, the half-maximal inhibitory concentration (IC50) in data set [4] is 27 to 190 nM. For the same compound, the Ki in data set [5] was in the range of 9 to 16 nM; in data set [6] it was 181 to 314 nM.

In the case of `CC1CS(=O)(=O)CCN1/N=C/c1ccc([N+](=O)[O-])o1` (stereo not given) [NIFURTIMOX], the 50% inhibitory concentration (IC50) in data set [4] was found to be 1440 nM.

`N#CC1(NC(=O)[C@H](Cc2ccc(OCc3ccccc3)cc2)NC(=O)c2cnn(-c3ccc(F)cc3)n2)CC1`: in data set [1], the solubility is below 0.3 µg/mL. Besides, the Ratio Ki in data set [2] stood at 87. Besides, the IC50 was 19 nM in data set [4] and above 10000 nM in data set [7]. The inhibition constant Ki was 17 nM in data set [5] and 1470 nM in data set [6].

Turning to `N=C(N)c1ccc(OCCCCCOc2ccc(C(=N)N)cc2)cc1` [PENTAMIDINE], the IC50 in data set [4] was 9 nM.

Consider `N#CC1(NC(=O)[C@H](Cc2cccc(Cl)c2)NC(=O)c2cnn(-c3ccc(F)cc3)n2)CC1`, for which the Ratio Ki in data set [2] was 18 to 507. Besides, in data set [5], the Ki is 7.4 to 597 nM.

As for `CSc1ccc(OCc2ncc([N+](=O)[O-])n2C)cc1` [FEXINIDAZOLE], the IC50 in data set [4] fell in the range of 1710 to 2930 nM.

Regarding `N#CC1(NC(=O)[C@H](Cc2ccc(Cl)c(Cl)c2)NC(=O)c2cnn(C3CCC3)n2)CC1`, the Ratio Ki in data set [2] came to 0.1. Besides, the selectivity ratio in data set [3] was 14600. Besides, the IC50 in data set [4] amounted to 4 nM; in data set [7], 58200 nM. Also, the figures for the Ki in data set [5] and in data set [6] were 71 nM and 7 nM, respectively.
